Some results are limits rather than exact numbers.

By IC50 is commonly meant the concentration that inhibits the measured activity by half.

The target in one experiment is Prothrombin (Homo sapiens, UniProt P00734). In words: In vitro evaluation for the concentration needed for inhibiting thrombin by 50%.
In the next experiment the target is Coagulation factor X (Homo sapiens, UniProt P00742). The experiment can be described thus: In vitro evaluation for the concentration needed for inhibiting factor Xa by 50%.
Experiment [1] is described as follows: In vitro evaluation for the concentration needed to double the Plasma recalcification clotting time. Format: functional, Homo sapiens. The gist of the method: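 Human plasma incubated with saline or inhibitor in saline for 2 min at 37 °C. Clotting started with 20 mM CaCl2 solution. Result given as the concentration that doubles plasma clotting time (CT2).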

Experiment [2] concerns Rattus norvegicus. The experiment can be described thus: Ex vivo anticoagulant activity was measured by calculating the Activated partial thromboplastin time at 0.5 hr by dose of 300 mg/kg on oral administration in male Wistar rat. Format: functional. The gist of the method: (§1)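 Male Wistar rats (200-250 g), fasted overnight, given compound dissolved in water by stomach tube. Anesthetized with sodium thiopental (100 mg/kg, ip) 15 min after dosing. Jugular vein blood taken into trisodium citrate at several time points and centrifuged to platelet-poor plasma. APTT read after mixing plasma with saline and Platerin Plus activator, clotting started with 20 mM CaCl2. Reported as test/control ratio, mean ± SE, n = 4-5.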

For experiment [3], the system named is Rattus norvegicus. In words: Ex vivo anticoagulant activity was measured by calculating the Activated partial thromboplastin time at 1 hr by dose of 300 mg/kg on oral administration in male Wistar rat. Format: functional. The gist of the method:
as §1

The subject of experiment [4] is Rattus norvegicus. The experiment can be described thus: Ex vivo anticoagulant activity was measured by calculating the Activated partial thromboplastin time at 2 hr by dose of 300 mg/kg on oral administration in male Wistar rat. Format: functional. The gist of the method:
as §1

The test system of experiment [5] is Rattus norvegicus. The experiment can be described thus: Ex vivo anticoagulant activity was measured by calculating the Activated partial thromboplastin time at 4 hr by dose of 300 mg/kg on oral administration in male Wistar rat. Format: functional. The gist of the method:
as §1

For experiment [6], the system named is Rattus norvegicus. The experiment can be described thus: Ex vivo anticoagulant activity was measured by calculating the Activated partial thromboplastin time (test/control) at 4 hr by dose of 100 mg/kg on oral administration in male Wistar rat. Format: functional. Put shortly: as §1
Experiment [7] concerns Rattus norvegicus. In words: Ex vivo anticoagulant activity was measured by calculating the Activated partial thromboplastin time (test/control) at 0.5 h by dose of 100 mg/kg on oral administration in male Wistar rat. Format: functional. Put shortly: as §1
For experiment [8], the system named is Rattus norvegicus. The experiment can be described thus: Ex vivo anticoagulant activity was measured by calculating the Activated partial thromboplastin time (test/control) at 1 hr by dose of 100 mg/kg on oral administration in male Wistar rat. Format: functional. Put shortly: as §1
Experiment [9] concerns Rattus norvegicus. In words: Ex vivo anticoagulant activity was measured by calculating the Activated partial thromboplastin time (test/control) at 2 hr by dose of 100 mg/kg on oral administration in male Wistar rat. Format: functional. Put shortly: as §1

Coagulation factor X, sequence (P00742 41-179 limits assumed): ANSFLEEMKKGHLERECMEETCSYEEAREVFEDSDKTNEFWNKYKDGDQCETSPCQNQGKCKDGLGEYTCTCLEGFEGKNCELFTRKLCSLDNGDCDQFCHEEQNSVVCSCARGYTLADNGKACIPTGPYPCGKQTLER
Coagulation factor X, sequence (P00742 235-488 limits assumed): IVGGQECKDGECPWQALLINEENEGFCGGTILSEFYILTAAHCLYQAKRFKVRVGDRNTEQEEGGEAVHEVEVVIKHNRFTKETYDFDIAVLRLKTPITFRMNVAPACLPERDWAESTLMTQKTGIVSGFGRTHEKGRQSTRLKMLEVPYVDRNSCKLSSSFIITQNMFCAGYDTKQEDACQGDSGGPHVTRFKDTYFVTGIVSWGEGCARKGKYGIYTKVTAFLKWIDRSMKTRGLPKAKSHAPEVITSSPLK

With `N=C(N)c1ccc2ccc(CC(C(=O)O)c3ccc(O[C@H]4CCNC4)cc3)cc2c1` (some centres not stated), the IC50 was > 1600 µM at Prothrombin and 0.2 µM against Coagulation factor X. Also, the CT2 in experiment [1] is 3.2 µM.

For the compound `CCOC(=O)C(Cc1cc2ccc(C(=N)N)cc2o1)c1ccc(O[C@H]2CCNC2)cc1` (some centres not stated), the IC50 on Prothrombin was 36 µM; at Coagulation factor X, 1.7 µM. Further, the CT2 in experiment [1] worked out at 8.3 µM.

Regarding `CC(=N)N1CC[C@H](Oc2ccc([C@@H](Cc3ccc4ccc(C(=N)N)cc4c3)C(=O)O)cc2)C1`, in experiment [1], the CT2 came out at 6 µM.

Turning to `CC(=N)N1CC[C@H](Oc2ccc(CCc3cc4cc(C(=N)N)ccc4o3)cc2)C1`, the IC50 on Prothrombin stood at 4 µM; on Coagulation factor X it was 0.64 µM. In addition, in [1], the CT2 came to 1.2 µM.

Regarding `CC(=N)N1CC[C@H](Oc2ccc(C(Cc3ccc4cc(C(=N)N)ccc4c3)C(=O)O)cc2)C1` (some centres not stated), in experiment [1], the CT2 was 4.4 µM.

In the case of `N=C(N)c1ccc2oc(CCc3ccc(O[C@H]4CCNC4)cc3)cc2c1`, the IC50 turned out to be 100 µM against Prothrombin and 0.94 µM on Coagulation factor X. In addition, the CT2 in experiment [1] stood at 7.5 µM.

With `CC(=N)N1CC[C@H](Oc2ccc(C(Cc3ccc4ccc(C(=N)N)cc4c3)C(=O)O)cc2)C1` (some centres not stated), the CT2 in experiment [1] was determined as 1.3 µM.

On to `N=C(N)c1ccc2cc(CC(C(=O)O)c3ccc(O[C@H]4CCNC4)cc3)oc2c1` (some centres not stated), for which the IC50 was > 1000 µM at Prothrombin and 1.7 µM on Coagulation factor X. The CT2 in experiment [1] was 16 µM.

Turning to `CC(=N)N1CC[C@H](Oc2ccc(C(Cc3cc4ccc(C(=N)N)cc4o3)C(=O)O)cc2)C1` (some centres not stated), the figures for the IC50 at Prothrombin and against Coagulation factor X were > 400 µM and 0.84 µM, respectively. Moreover, the CT2 in [1] was found to be 5.6 µM.

`CCOC(=O)C(Cc1ccc2ccc(C(=N)N)cc2c1)c1ccc(O[C@H]2CCNC2)cc1` (some centres not stated): the results for the IC50 against Prothrombin and on Coagulation factor X were > 600 µM and 0.31 µM, respectively. In addition, in experiment [1], the CT2 worked out at 3.2 µM.

Regarding `CC(=N)N1CC[C@H](Oc2ccc(C(Cc3cc4cc(C(=N)N)ccc4o3)C(=O)O)cc2)C1` (some centres not stated), the IC50 on Prothrombin is 15 µM; on Coagulation factor X it was 0.5 µM. In addition, the CT2 in [1] came to 6 µM.

For the compound `CCOC(=O)C(Cc1ccc2cc(C(=N)N)ccc2c1)c1ccc(O[C@H]2CCNC2)cc1` (some centres not stated), the IC50 came to 38 µM at Prothrombin and 4.2 µM against Coagulation factor X. In experiment [1], the CT2 was found to be 12.4 µM.

In the case of `CCOC(=O)C(Cc1ccc(O[C@H]2CCNC2)cc1)c1cc2cc(C(=N)N)ccc2o1` (some centres not stated), the Tested/Control with Rattus norvegicus [2] is on record as 0.98; in the experiment on Rattus norvegicus [3] it was 1.3; in the experiment with Rattus norvegicus [4], 1.11; with Rattus norvegicus [5] it was 1.05. In addition, the IC50 on Prothrombin came out at 20 µM; against Coagulation factor X it was 52 µM. Besides, the CT2 in [1] was determined as 31 µM.

For `N=C(N)c1ccc2cc(CC(C(=O)O)c3ccc(O[C@H]4CCNC4)cc3)ccc2c1` (some centres not stated), the values for the IC50 against Prothrombin and against Coagulation factor X were > 100 µM and 4.1 µM, respectively. In addition, the CT2 in [1] is 22 µM.

In the case of `N=C(N)c1ccc2oc(CCc3cc4cc(C(=N)N)ccc4o3)cc2c1`, the IC50 was determined as 5 µM against Prothrombin and 0.1 µM at Coagulation factor X. The CT2 in [1] worked out at 1.6 µM.

For the compound `N=C(N)c1ccc2oc(CC(C(=O)O)c3ccc(O[C@H]4CCNC4)cc3)cc2c1` (some centres not stated), the Tested/Control in the experiment with Rattus norvegicus [2] is reported as 1.28; in the experiment on Rattus norvegicus [3] it was 1.4; in the experiment on Rattus norvegicus [4], 1.25; in the experiment on Rattus norvegicus [5] it was 1.2. On Prothrombin, this compound yielded an IC50 of 230 µM. For the same compound, the CT2 in experiment [1] worked out at 14 µM.

Take `N=C(N)c1ccc2oc(C(Cc3ccc(O[C@H]4CCNC4)cc3)C(=O)O)cc2c1` (some centres not stated): the IC50 came to 9 µM against Prothrombin and 45 µM at Coagulation factor X. The results for the Tested/Control in the experiment with Rattus norvegicus [3], in the experiment with Rattus norvegicus [4] and with Rattus norvegicus [5] were 1.33, 1.15 and 1.16, respectively. Besides, the CT2 in experiment [1] is 14 µM.

As to `CCOC(=O)C(Cc1cc2cc(C(=N)N)ccc2o1)c1ccc(O[C@H]2CCNC2)cc1` (some centres not stated), the Tested/Control in the experiment on Rattus norvegicus [2] is 1.17; in the experiment with Rattus norvegicus [3], 1.17; in the experiment with Rattus norvegicus [4], 1.19; in the experiment on Rattus norvegicus [5] it was 1.21. For the same compound, the results for the IC50 against Prothrombin and against Coagulation factor X were 21 µM and 1 µM, respectively. In [1], the CT2 is 20 µM.

Turning to `CC(=N)N1CC[C@H](Oc2ccc([C@H](Cc3ccc4ccc(C(=N)N)cc4c3)C(=O)O)cc2)C1` [DX-9065A], the Tested/Control with Rattus norvegicus [6] is 1.28; with Rattus norvegicus [7] it was 1.63; with Rattus norvegicus [8], 1.51; in the experiment on Rattus norvegicus [9], 1.48. In experiment [1], the CT2 is 0.5 µM.

The values above are taken from ChEMBL document CHEMBL1127638, “Dibasic (amidinoaryl)propanoic acid derivatives as novel blood coagulation factor Xa inhibitors” (J Med Chem, 1994).
